Source: ChEMBL document CHEMBL4024779, “Novel Terminal Bipheny-Based Diapophytoene Desaturases (CrtN) Inhibitors as Anti-MRSA/VISR/LRSA Agents with Reduced hERG Activity” (J Med Chem, 2018)
Activity calls are given as the source filed them. No cut-off for these calls is given here.

Key:
[1] = tested on: Staphylococcus aureus; test: In vivo anti-virulence activity against methicillin-resistant Staphylococcus aureus LRSA56 infected in BALB/c mouse model assessed as reduction in bacterial load in kidney at 0.1 mg bid for 3.5 days administered intraperitoneally 6 hrs post infection by serial dilution method relative to linezolid; assay type: functional; parameters: scale not given: the % may be the effect or the level left
How it was run: (§1)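 Mice were infected by retro-orbital injection with LRSA56 (5.0 × 10^7 CFU) or LRSA202 (7.0 × 10^7 CFU). Compound was given intraperitoneally 6 h after infection. […] Log10 CFU was counted in kidneys and hearts, with groups compared by two-tailed Mann-Whitney test.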

[2] = tested on: Staphylococcus aureus; test: In vivo anti-virulence activity against methicillin-resistant Staphylococcus aureus LRSA202 infected in BALB/c mouse model assessed as reduction in bacterial load in kidney at 0.1 mg bid for 3.5 days administered intraperitoneally 6 hrs post infection by serial dilution method relative to control; assay type: functional, organism-based; how it was run: as §1
[3] = AUC (0 to infinity) in Sprague-Dawley rat at 5 mg/kg, iv administered as single dose by LC-MS/MS analysis; assay type: ADME, organism-based; parameters: dose 5 mg/kg, time infinity, route intravenous; conditions: in vivo
[4] = Inhibition of CrtN in methicillin-resistant Staphylococcus aureus XN108 assessed as reduction in staphyloxanthin levels after 48 hrs by spectrophotometric method-based pigment inhibition assay
[5] = tested on: Staphylococcus aureus; test: In vivo anti-virulence activity against methicillin-resistant Staphylococcus aureus NF65Y infected in BALB/c mouse model assessed as reduction in bacterial load in heart at 0.1 mg bid for 3.5 days administered intraperitoneally 6 hrs post infection by serial dilution method relative to linezolid; assay type: functional, organism-based
How it was run: (§2)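 Mice infected retro-orbitally with S. aureus NF65Y (3.5 × 10^8 CFU) or XN108 (2.1 × 10^8 CFU). Test compound given i.p. b.i.d. starting 6 h post-infection. […] Log10 CFU per kidney and heart counted. Two-tailed Mann−Whitney test.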

[6] = AUC (0 to 24 hrs) in Sprague-Dawley rat at 5 mg/kg, iv administered as single dose by LC-MS/MS analysis; assay type: ADME, organism-based; parameters: dose 5 mg/kg, time < 24 hr, route intravenous; conditions: in vivo
[7] = tested on: Staphylococcus aureus; test: In vivo anti-virulence activity against methicillin-resistant Staphylococcus aureus NF65Y infected in BALB/c mouse model assessed as reduction in bacterial load in heart at 0.1 mg bid for 3.5 days administered intraperitoneally 6 hrs post infection by serial dilution method relative to vancomycin; assay type: functional, organism-based; how it was run: as §2
[8] = biological target: T1, 4,4'-diapophytoene desaturase (4,4'-diaponeurosporene-forming) (Staphylococcus aureus (strain USA300)) (UniProt Q2FDU6); conditions: Staphylococcus aureus LAC, 1 uM
T1 sequence (whole entry): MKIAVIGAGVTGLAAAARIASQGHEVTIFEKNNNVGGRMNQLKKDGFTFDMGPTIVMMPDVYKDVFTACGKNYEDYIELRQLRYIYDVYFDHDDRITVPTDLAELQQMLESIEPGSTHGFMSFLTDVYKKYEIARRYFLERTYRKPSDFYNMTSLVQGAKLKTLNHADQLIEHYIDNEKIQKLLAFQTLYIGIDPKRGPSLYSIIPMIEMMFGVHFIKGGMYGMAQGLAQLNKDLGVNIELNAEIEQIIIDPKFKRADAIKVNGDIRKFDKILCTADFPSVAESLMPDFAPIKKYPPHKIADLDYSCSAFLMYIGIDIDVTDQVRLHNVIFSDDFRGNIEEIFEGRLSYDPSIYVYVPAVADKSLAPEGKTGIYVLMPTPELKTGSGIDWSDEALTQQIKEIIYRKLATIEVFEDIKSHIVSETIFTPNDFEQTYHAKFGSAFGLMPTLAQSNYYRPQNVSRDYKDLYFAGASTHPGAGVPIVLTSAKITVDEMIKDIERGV

[9] = Cmax in Sprague-Dawley rat at 10 mg/kg, po administered as single dose by LC-MS/MS analysis; assay type: ADME, organism-based; parameters: dose 10 mg/kg, route oral; conditions: in vivo
[10] = tested on: Staphylococcus aureus; test: In vivo anti-virulence activity against Staphylococcus aureus Newman infected in BALB/c mouse model assessed as reduction in bacterial load in heart at 0.1 mg bid for 3.5 days administered orally 6 hrs post infection by serial dilution method relative to control; assay type: functional, organism-based
How it was run: (§3)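 Mice got 3.1 × 10^7 CFU S. aureus Newman by retro-orbital injection. Oral compound was given b.i.d. for 3.5 d, starting 6 h after infection. […] Log10 CFU was counted per kidney and per heart.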

[11] = Clearance in mouse at 2 mg/kg, iv administered as single dose by LC-MS/MS analysis; assay type: ADME, organism-based; conditions: in vivo
[12] = AUC (0 to 24 hrs) in Sprague-Dawley rat at 10 mg/kg, ip administered as single dose by LC-MS/MS analysis; assay type: ADME, organism-based; parameters: dose 10 mg/kg, time < 24 hr, route intraperitoneal; conditions: in vivo
[13] = Inhibition of CrtN in methicillin-resistant Staphylococcus aureus NRS108 assessed as reduction in staphyloxanthin levels after 48 hrs by spectrophotometric method-based pigment inhibition assay
[14] = tested on: Staphylococcus aureus; test: In vivo anti-virulence activity against Staphylococcus aureus Newman infected in BALB/c mouse model assessed as reduction in bacterial load in heart at 0.1 mg bid for 3.5 days administered orally 6 hrs post infection by serial dilution method relative to vancomycin; assay type: functional; parameters: scale not given: the % may be the effect or the level left; how it was run: as §3
[15] = tested on: Rattus norvegicus; test: Toxicity in Sprague-Dawley rat at 60 to 1000 mg/kg, po administered as single dose assessed as mortality measured immediately post administration; assay type: organism-based; conditions: in vivo
How it was run: (§4)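 Rats, 30 in total, randomised into three groups. Each received a single oral dose of 60, 250 or 1000 mg/kg on day 1. Poisoning symptoms, mortality, behaviour, water and food consumption and body weight monitored immediately and over 2 weeks.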

[16] = tested on: Rattus norvegicus; test: Toxicity in Sprague-Dawley rat at 60 to 1000 mg/kg, po administered as single dose assessed as mortality measured during 2 weeks post administration; assay type: organism-based; conditions: in vivo, 336 h; how it was run: as §4

For CN(C/C=C/c1ccc(-c2ccccc2)cc1)Cc1coc2ccccc12.Cl, the Activity [1] was >54.3%, the Activity [2] was “Active” and the AUC(0-inf) [3] was 2.86 µg·h/mL. The IC50 [4] was 0.2 nM, the Activity [5] was “Active” and the AUC(0-t) at 24 h [6] was 2.81 µg·h/mL. For the same molecule, the Activity [7] was “Active”, the Survival [8] was 2.3% and the Cmax [9] was 0.213 µg/mL. For the same molecule, the Activity [10] was “inactive”, the clearance [11] was 1.84 L/h/kg and the AUC(0-t) at 24 h [12] was 975 µg·h/mL. For the same molecule, the IC50 [13] was 5.6 nM, the Activity [14] was >55.3% and the Activity [15] was “Non-Toxic”. The Activity [16] was “Non-Toxic”.
